From PubChem
Shown are actives, neighbours in structure and some others; about 6.8% of the full set was active somewhere.
MKP-1 inh: human dual specificity phosphatase 1 inhibition. P28562. recombinant MKP-1, OMFP hydrolysis fluorescence. inhibition, %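 (compounds tested at a single concentration somewhere between 10 and 100 µM)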. 65,000 tested, 0.15% active. AID 374;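 active = inhibition above about 50%, limit read from the data; inconclusive = inhibition over screen mean plus 3 SD, below that limit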
Target sequence (P28562 whole entry, looked up): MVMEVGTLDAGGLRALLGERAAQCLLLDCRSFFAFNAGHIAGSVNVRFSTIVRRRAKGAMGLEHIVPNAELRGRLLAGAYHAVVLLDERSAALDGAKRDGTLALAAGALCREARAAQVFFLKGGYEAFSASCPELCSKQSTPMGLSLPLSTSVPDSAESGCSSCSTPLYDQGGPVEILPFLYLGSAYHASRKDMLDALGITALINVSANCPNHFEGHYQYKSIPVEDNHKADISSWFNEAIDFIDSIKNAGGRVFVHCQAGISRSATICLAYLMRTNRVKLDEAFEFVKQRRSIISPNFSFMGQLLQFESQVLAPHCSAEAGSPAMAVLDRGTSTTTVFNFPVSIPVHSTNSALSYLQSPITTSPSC
M1 ag: agonists of M1 muscarinic receptor. CHO-M1 cells, Fluo-4 calcium fluorescence, agonist mode; stronger effect = higher value. B-score at 10 µM. 64,000 tested, 3% active. AID 626;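 active = fluorescence rise, raw or as B-score row- and column-corrected plate score, outside the 99.7% band of its plate's samples, either direction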
Cdc25B block: human M-phase inducer phosphatase 2 inhibition | P30305 | inhibition, %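 (compounds tested at 10 µM final in the well)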 | 65,000 tested, 0.1% active | recombinant Cdc25B, OMFP fluorescence Ex485/Em525; in the data active = inhibition above about 50%
M1 antag: blocks the rat M1 muscarinic receptor response to acetylcholine; B-score at 10 µM; 64,000 tested, 3.4% active; CHO-M1 cells, Fluo-4 calcium, ACh EC80 antagonist mode; stronger effect = lower value; P08482; AID 628;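 active = calcium fluorescence response, raw or row-and-column corrected B-score, differing from the plate sample mean either way at a set confidence level, mostly lower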
HEK293 NFkB inh: lowers PMA/ionomycin-induced NF-kB signal in HEK293 cells. 62,000 tested, 0.21% active. HEK-293 NF-kB luciferase reporter, luminescence. inhibition, % at 3 µM;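 active = inhibition above the mean of all tested compounds plus 3 SD, cut at about 40% in these data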
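System: NF-kB luciferase reporter HEK-293 cells | Replication: Single test | Control set: DMSO vs reference inhibitor | Evaluation: % inhibition | Schedule: 1 h pretreatment, 16 h stimulation, 37 °C | Probe or stimulus: PMA with ionomycin | Compound dosing: One dose, 3 µM | Detection: Luciferase luminescence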
Her2 expr inh: lowers expression of human Her2 kinase | P04626 | SKBR-3 HER2 protein level, AlphaScreen, 18-24 h; stronger effect = lower value | HER2 level % of control, % at 10 µM | 65,000 tested, 0.69% active;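 active = HER2 level under 5% of the carrier-only control; inconclusive = no clear call, values can overlap the other calls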;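 also: lower value means stronger loss of Her2 protein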
M1 ag confirm: confirmation of rat M1 muscarinic receptor agonists | shares compounds with M1 ag | CHO-M1 cells, Fluo-4 calcium fluorescence, agonist mode; actives lie on both sides | fluorescence change (max-min) at 10 µM | 1,700 tested, 19% active | AID 1488;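 active = fluorescence change differs from the solvent-only DMSO control mean at a set confidence level in both duplicate runs; inconclusive = differs from solvent-only control mean in just one of two runs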;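 also: an EC20 dose of acetylcholine follows compound addition during the same imaging run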
M4 agonist ctr: rat M4 muscarinic agonism, M1 counter-screen. shares compounds with M1 ag. CHO M4/Gqi5 cells, Fluo-4 calcium fluorescence, agonist mode; actives lie on both sides. fluorescence change (max-min) at 10 µM. 1,700 tested, 9% active;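 active = fluorescence change differing from the plate's solvent-only control wells at 99.7% confidence in both duplicates, whether higher or lower; inconclusive = differs from solvent controls in only one of two duplicates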
Of the large screens only hits and unclear results are named; the others gave an inactive call (follow-up assays come after a bar, where shown).

COc1cc2nc(NCCN3CCOCC3)n3nc(-c4ccccc4)nc3c2cc1OC	none
COc1ccccc1N1CCN(C(c2cc3ccc(C)cc3[nH]c2=O)c2nnnn2C2CCCC2)CC1 (configuration not stated)	M1 ag -2.5 | M1 ag confirm inconclusive | M4 agonist ctr inactive
N#CCSc1nnc(-c2ccccc2O)n1CCc1ccccc1	none
O=C(Nc1ccccc1C(F)(F)F)N1CCCCCC1	none
Cc1ccc(-c2cn3nc(C)c(C)nc3n2)cc1	M1 ag 11 | M1 ag confirm 103 | M4 agonist ctr inactive
O=C1NC2CCCCC2NC1CC(=O)N1CCN(c2ccccc2)CC1 (configuration not stated)	none
COc1ccccc1C(=O)Nc1cc(-c2nn3c(C)nnc3s2)ccc1C	none
O=C(CSC1=NCCS1)Nc1ccnc2ccccc12	M1 ag 4.2 | M1 ag confirm inactive | M4 agonist ctr inconclusive
CCCCCCOC(=O)C(C#N)c1nc2ccccc2nc1N1CCN(CC)CC1 (configuration not stated)	M1 ag 4.1 | M1 ag confirm inactive | M4 agonist ctr inactive
COc1cc(C2C(C#N)=C(N)Oc3cc(N(C)C)ccc32)cc2c1OCO2 (configuration not stated)	M1 ag 45, HEK293 NFkB inh 63 | M1 ag confirm 206 | M4 agonist ctr 203
Cn1c(=O)c2c(nc(NCc3ccccc3)n2CCCc2ccccc2)n(C)c1=O	M1 ag 15, M1 antag 2.5 | M1 ag confirm inconclusive | M4 agonist ctr inactive
COc1ccccc1C1C(C(=O)c2cc3ccccc3o2)=C(O)C(=O)N1CCN1CCOCC1 (configuration not stated)	none
Cc1nnc(C)n1/N=C/c1cc(Br)ccc1O	M1 ag 8.2 | M1 ag confirm inactive | M4 agonist ctr inactive
CCN(C1CCCCC1)S(=O)(=O)c1ccc(S(=O)(=O)NCc2ccncc2)cc1	M1 ag 3.7, M1 antag -2.2 | M1 ag confirm inactive | M4 agonist ctr inactive
CCCCc1nc(N2CCOCC2)c(C#N)c2c1COC(C)(C)C2	M1 ag 4.5 (no result: HEK293 NFkB inh) | M1 ag confirm inconclusive | M4 agonist ctr inactive
CN1CCCc2cc3c(C(F)(F)F)cc(=O)oc3nc21	M1 ag 429, M1 antag -17 | M1 ag confirm 2526 | M4 agonist ctr 2146
O=C(CSc1nnc(-c2ccccc2)n1Cc1ccco1)Nc1ccc2c(c1)OCCO2	M1 ag 3.5 | M1 ag confirm inactive | M4 agonist ctr inactive
CCCCN(Cc1cc2cc(OC)ccc2[nH]c1=O)C(=O)COc1ccccc1	none
COc1cc(-c2nnc3n2N=C(c2ccccc2)CS3)cc(OC)c1OC	M1 ag 4.6 | M1 ag confirm inconclusive | M4 agonist ctr inactive
O=C(CCCc1c[nH]c2ccccc12)N1CCN(S(=O)(=O)c2cccs2)CC1	none
COc1cccc(-c2nc(CS(=O)(=O)CC(=O)NCCCOC(C)C)c(C)o2)c1	none
CCOC(=O)c1ccc(NC(=O)c2cccc(S(=O)(=O)N3CCOCC3)c2)cc1	M1 ag 10, M1 antag -2.9 | M1 ag confirm inactive | M4 agonist ctr inconclusive
COc1ccc(-c2csc(N(CCCN(C)C)C(=O)c3cccs3)n2)cc1	M1 ag 27, M1 antag -9.5 | M1 ag confirm inactive | M4 agonist ctr inactive
COc1ccc(-n2c(SCCC(=O)O)nnc2-c2ccncc2)cc1	none
Nc1nnc(SCc2cccc(C(F)(F)F)c2)s1	M1 ag 1.6 (no result: Her2 expr inh) | M1 ag confirm inactive | M4 agonist ctr inconclusive
Cc1cc(C)n(CC(O)CN2c3ccccc3Sc3ccccc32)n1 (configuration not stated)	none
CCN(CC)c1nc2ccccc2nc1C(C#N)C(=O)NCCCOC (configuration not stated)	M1 ag 5 | M1 ag confirm inactive | M4 agonist ctr inactive
Cc1ccc(C)c(N2CCN(C(=O)CN(C)S(=O)(=O)c3cnc[nH]3)CC2)c1	none
CCN(C1CCCCC1)S(=O)(=O)c1ccc(S(=O)(=O)NCCc2ccncc2)cc1	none
O=C(OCC(=O)N1CCN(C(=O)c2ccco2)CC1)c1cn(-c2ccccc2)nc1-c1ccccc1	M1 ag 4.5 | M1 ag confirm inconclusive | M4 agonist ctr inactive
O=C(CSc1nnc2sc3ccccc3n12)NCc1ccc2c(c1)OCO2	none
Cn1c(=O)[nH]c2cc(Cl)cnc21	M1 ag 9.1 (no result: HEK293 NFkB inh) | M1 ag confirm inactive | M4 agonist ctr inactive
CCN=C(NCC)SC1CC(=O)N(c2cccc(OCC)c2)C1=O (configuration not stated)	M1 ag 14, M1 antag -2.6 | M1 ag confirm inactive | M4 agonist ctr inactive
Cc1cc(SCC(=O)OCC(=O)N2CCN(C(=O)c3ccco3)CC2)c(C)cc1Br	M1 ag 4.1 (no result: MKP-1 inh, Cdc25B block) | M1 ag confirm inactive | M4 agonist ctr inactive
C/C(=C\c1ccccc1)CN1CCN(c2ccccc2)CC1	none (no result: HEK293 NFkB inh)
C=CCn1c(=O)c2ccccc2n2c(SCc3c(C(=O)OCC)oc4ccccc34)nnc12	none
Cc1ccc(-c2nc3cc(N)ccc3o2)cc1	M1 ag 2.4 | M1 ag confirm inactive | M4 agonist ctr inactive
CN(C)CCNc1ncnc2c1cnn2-c1ccc(Cl)cc1	none
CC(=NCCN1CCNCC1)C1=C(O)CC(C)(C)CC1=O	none
COc1ccc(OCCN2CCN(C3CC(=O)N(CCC(C)C)C3=O)CC2)cc1 (configuration not stated)	none
COc1ccc(Cn2nnnc2CN(Cc2cc3ccc(C)cc3[nH]c2=O)C2CCCC2)cc1	none
COC(=O)c1[nH]c2ccc(C)cc2c1NC(=O)C(C)N1CCN(C2CCCCC2)CC1 (configuration not stated)	none
CC(=O)N1CCc2c(sc(NC(=O)C3CC3)c2-c2nc3ccccc3s2)C1	M1 ag 6.1 | M1 ag confirm inactive | M4 agonist ctr inconclusive
CC1CN(c2nc3c(c(=O)n(C)c(=O)n3C)n2Cc2c(F)cccc2Cl)CC(C)O1 (configuration not stated)	none
Cc1nnc(NC(=O)C2CCCN(S(=O)(=O)c3ccccc3C(F)(F)F)C2)s1 (configuration not stated)	M1 ag 16 | M1 ag confirm inactive | M4 agonist ctr inactive
O=c1[nH]c2cc3c(cc2cc1CN(Cc1nnnn1CC1CCCO1)C1CCCC1)OCO3 (configuration not stated)	none
O=C(c1ccco1)N1CCN(C(=O)C2CCCO2)CC1 (configuration not stated)	none
CCOC(=O)c1ccc(NC(=O)c2ccc(C)c(S(=O)(=O)N3CCOCC3)c2)cc1	M1 ag 16, M1 antag -3.1 (no result: HEK293 NFkB inh, Her2 expr inh) | M1 ag confirm inactive | M4 agonist ctr inactive
